Source: ChEMBL document CHEMBL1123478, “Synthesis and antineoplastic activity of bis[[[(alkylamino)carbonyl]oxy]methyl]-substituted 3-pyrrolines as prodrugs of tumor inhibitory pyrrole bis(carbamates)” (1986)
Values joined by “and” are separate entries in the source; they are usually repeats but may differ in a detail not shown here. Identical values can stand only once.

Tests used:
[1] = test system: Mus musculus; assay: Tumor cell population at the end of treatment relative to its size at the beginning of the treatment was calculated at the 30 mg/kgd oses; format: functional; conditions: dose 30 mg/kg
Summary of the method: (§1)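 P388 leukemia ascitic fluid implanted intraperitoneally into CD2F1 mice. Dosing was intraperitoneal, starting 24 h after inoculation, once daily for five doses, as a suspension in saline and Tween 80 made fresh each day. Some compounds were given in Klucel (hydroxypropylcellulose) or in saline/Tween/alcohol instead. Acute toxicity was checked on day 5 and the study was evaluated on day 30.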

[2] = test system: P388; assay: Compound was tested for antitumor activity against P388 lymphocytic leukemia at the dose 60 mg/kg; format: functional, Mus musculus; summary of the method: as §1
[3] = test system: Mus musculus; assay: Body weight difference the relation of the test animal to control animal weight was calculated at the 30 mg/kg doses; format: functional; summary of the method: as §1
[4] = test system: P388; assay: Compound was tested for antitumor activity against P388 lymphocytic leukemia at the dose 15 mg/kg; format: functional, Mus musculus; summary of the method: as §1
[5] = test system: P388; assay: Compound was tested for antitumor activity against P388 lymphocytic leukemia at the dose 30 mg/kg; format: functional, Mus musculus; summary of the method: as §1
[6] = test system: Mus musculus; assay: Tumor cell population at the end of treatment relative to its size at the beginning of the treatment was calculated at the 60 mg/kg doses; format: functional; summary of the method: as §1
[7] = test system: Mus musculus; assay: Body weight difference the relation of the test animal to control animal weight was calculated at the 15 mg/kg doses; format: functional; summary of the method: as §1
[8] = Rate constants were calculated for the compound by linear regression analysis
[9] = test system: Mus musculus; assay: Body weight difference the relation of the test animal to control animal weight was calculated at the 60 mg/kg doses; format: functional; summary of the method: as §1
[10] = test system: Mus musculus; assay: Tumor cell population at the end of treatment relative to its size at the beginning of the treatment was calculated at the 150 mg/kg doses; format: functional; conditions: dose 15 mg/kg; in the assay text read “15 mg/kg doses” for “150 mg/kg doses”; summary of the method: as §1
[11] = test system: Mus musculus; assay: Tumor cell population at the end of treatment relative to its size at the beginning of the treatment was calculated at the 25 mg/kg doses; format: functional; summary of the method: as §1
[12] = test system: Mus musculus; assay: Body weight difference the relation of the test animal to control animal weight was calculated at the 50 mg/kg doses; format: functional; summary of the method: as §1
[13] = test system: P388; assay: Compound was tested for antitumor activity against P388 lymphocytic leukemia at the dose 25 mg/kg; format: functional, Mus musculus; summary of the method: as §1
[14] = test system: P388; assay: Compound was tested for antitumor activity against P388 lymphocytic leukemia at the dose 100 mg/kg; format: functional, Mus musculus; summary of the method: as §1
[15] = test system: P388; assay: Compound was tested for antitumor activity against P388 lymphocytic leukemia at the dose 12.5 mg/kg; format: functional, Mus musculus; summary of the method: as §1
[16] = test system: Mus musculus; assay: Tumor cell population at the end of treatment relative to its size at the beginning of the treatment was calculated at the 50 mg/kg doses; format: functional; summary of the method: as §1
[17] = test system: P388; assay: Compound was tested for antitumor activity against P388 lymphocytic leukemia at the dose 50 mg/kg; format: functional, Mus musculus; summary of the method: as §1
[18] = test system: Mus musculus; assay: Body weight difference the relation of the test animal to control animal weight was calculated at the 100 mg/kg doses; format: functional; summary of the method: as §1
[19] = test system: Mus musculus; assay: Body weight difference the relation of the test animal to control animal weight was calculated at the 25 mg/kg doses; format: functional; summary of the method: as §1
[20] = test system: Mus musculus; assay: Body weight difference the relation of the test animal to control animal weight was calculated at the 12.5 mg/kg doses; format: functional; summary of the method: as §1
[21] = test system: Mus musculus; assay: Tumor cell population at the end of treatment relative to its size at the beginning of the treatment was calculated at the 12.5 mg/kg doses; format: functional; summary of the method: as §1
[22] = test system: Mus musculus; assay: Tumor cell population at the end of treatment relative to its size at the beginning of the treatment was calculated at the 100 mg/kg doses; format: functional; summary of the method: as §1
[23] = test system: Mus musculus; assay: Body weight difference the relation of the test animal to control animal weight was calculated at the 120 mg/kg doses; format: functional; summary of the method: as §1
[24] = test system: P388; assay: Compound was tested for antitumor activity against P388 lymphocytic leukemia at the dose 120 mg/kg; format: functional, Mus musculus; summary of the method: as §1
[25] = test system: Mus musculus; assay: Body weight difference the relation of the test animal to control animal weight was calculated at the 240 mg/kg doses; format: functional; summary of the method: as §1
[26] = test system: P388; assay: Compound was tested for antitumor activity against P388 lymphocytic leukemia at the dose 480 mg/kg; format: functional, Mus musculus; summary of the method: as §1
[27] = test system: Mus musculus; assay: Body weight difference the relation of the test animal to control animal weight was calculated at the 480 mg/kg doses; format: functional; summary of the method: as §1
[28] = test system: P388; assay: Compound was tested for antitumor activity against P388 lymphocytic leukemia at the dose 240 mg/kg; format: functional, Mus musculus; summary of the method: as §1
[29] = test system: Mus musculus; assay: Tumor cell population at the end of treatment relative to its size at the beginning of the treatment was calculated at the 120 mg/kg doses; format: functional; summary of the method: as §1
[30] = test system: Mus musculus; assay: Tumor cell population at the end of treatment relative to its size at the beginning of the treatment was calculated at the 240 mg/kg doses; format: functional; summary of the method: as §1
[31] = test system: Mus musculus; assay: Tumor cell population at the end of treatment relative to its size at the beginning of the treatment was calculated at the 480 mg/kg doses; format: functional; summary of the method: as §1
[32] = test system: Mus musculus; assay: Tumor cell population at the end of treatment relative to its size at the beginning of the treatment was calculated at the 7.5 mg/kg doses; format: functional; summary of the method: as §1
[33] = test system: P388; assay: Compound was tested for antitumor activity against P388 lymphocytic leukemia at the dose 7.5 mg/kg; format: functional, Mus musculus; summary of the method: as §1
[34] = test system: Mus musculus; assay: Body weight difference the relation of the test animal to control animal weight was calculated at the 7.5 mg/kg doses; format: functional; summary of the method: as §1
[35] = test system: Mus musculus; assay: Tumor cell population at the end of treatment relative to its size at the beginning of the treatment was calculated at the 15 mg/kg doses; format: functional; summary of the method: as §1
[36] = test system: P388; assay: Compound was tested for antitumor activity against P388 lymphocytic leukemia at the dose 400 mg/kg; format: functional, Mus musculus; summary of the method: as §1
[37] = test system: P388; assay: Compound was tested for antitumor activity against P388 lymphocytic leukemia at the dose 200 mg/kg; format: functional, Mus musculus; summary of the method: as §1
[38] = test system: Mus musculus; assay: Body weight difference the relation of the test animal to control animal weight was calculated at the 400 mg/kg doses; format: functional; summary of the method: as §1
[39] = test system: Mus musculus; assay: Body weight difference the relation of the test animal to control animal weight was calculated at the 200 mg/kg doses; format: functional; summary of the method: as §1

COc1ccc(-c2c(COC(=O)NC(C)C)c(COC(=O)NC(C)C)cn2C)cc1
KE [1]: -0.08
T/C [2]: 164%
BDW [3]: 0.4 g
T/C [4]: 123%
T/C [5]: 117%
KE [6]: 0.1
BDW [7]: 0 g
K' [8]: 0.231 abs/time
BDW [9]: -0.8 g
KE [10]: -0.06

CC(C)NC(=O)OCC1=C(COC(=O)NC(C)C)[C@@H](c2ccccc2)N(C)[C@H]1c1ccccc1
KE [11]: 0.16
BDW [12]: -2.3 g
T/C [13]: 139%
T/C [14]: 189%
T/C [15]: 120%
KE [16]: 0.53
T/C [17]: 145%
BDW [18]: -3 g
BDW [19]: -1.2 g
BDW [20]: 0 g
KE [21]: -0.9
KE [22]: 3.06

COc1ccc(C2C(COC(=O)NC(C)C)=C(COC(=O)NC(C)C)CN2C)cc1 (configuration not stated)
T/C [2]: 158%
BDW ([23]; 120 mg/kg): -1.9 g and -1.2 g
T/C [24]: 110%

CC(C)NC(=O)OCc1cn2c(c1COC(=O)NC(C)C)-c1cc(Cl)c(Cl)cc1CC2
T/C [2]: 86%
KE [6]: -1.54
BDW [25]: -2.3 g
K' [8]: 0.00154 abs/time
T/C [26]: 185%
BDW [27]: -3.2 g
T/C [28]: 137%
KE [29]: -0.68
BDW [9]: -0.4 g
BDW [23]: -2.2 g
T/C [24]: 130%
KE [30]: 0.1
KE [31]: 5.05

COc1ccc2c(c1)CCn1cc(COC(=O)NC(C)C)c(COC(=O)NC(C)C)c1-2
BDW [3]: -3.1 g
T/C [4]: 125%
KE [32]: 0.16
BDW [7]: -3 g
K' [8]: 0.449 abs/time
T/C [33]: 175%
BDW [34]: -2.6 g
KE [35]: -0.04

CC(C)NC(=O)OCC1=C(COC(=O)NC(C)C)C(C)(C)N(C)C1c1ccccc1 (configuration not stated)
BDW [12]: 0.5 g
T/C [36]: 107%
T/C [14]: 113%
T/C [17]: 108%
BDW [18]: -0.3 g
T/C [37]: 108%
BDW [38]: -2.3 g
BDW [39]: -0.1 g

CC(C)NC(=O)OCC1=C(COC(=O)NC(C)C)C(c2ccc(F)cc2)N(C)C1 (configuration not stated)
T/C [2]: 112%
BDW [25]: -2.7 g
T/C [28]: 137%
BDW [9]: -0.2 g
BDW [23]: -2.7 g
T/C [24]: 131%

CC(C)NC(=O)OCC1=C(COC(=O)NC(C)C)C(c2ccc(Cl)c(Cl)c2)N(C)C1 (configuration not stated)
T/C [2]: 110%
BDW [25]: -2.5 g
T/C [28]: 119%
BDW [9]: -1.3 g
BDW [23]: -1.6 g
T/C [24]: 117%

CC(C)NC(=O)OCC1=C(COC(=O)NC(C)C)C(c2ccccc2)N(C)C1 (configuration not stated)
KE [11]: 0
BDW [12]: -2 g
T/C [13]: 136%
T/C [14]: 225%
T/C [15]: 121%
KE [16]: 0.53
T/C [17]: 145%
BDW [18]: -2.2 g
BDW [19]: -0.9 g
BDW [20]: 0 g
KE [21]: 0.84
KE [22]: 5.18

CNC(=O)OCC1=C(COC(=O)NC)[C@@H](c2ccccc2)N(C)[C@H]1c1ccccc1
KE [11]: 0
BDW [12]: -1.7 g
T/C [13]: 136%
T/C [15]: 116%
KE [16]: 1.06
T/C [17]: 154%
BDW [18]: -4.3 g
BDW [19]: -1.4 g
BDW [20]: -0.1 g
KE [21]: -1.16

CC(C)NC(=O)OCc1cn(C)c(-c2ccccc2)c1COC(=O)NC(C)C
KE [1]: -0.15
BDW [3]: -2.3 g
T/C [4]: 148%
KE [32]: -0.04
T/C [5]: 100%
BDW [7]: -0.1 g
K' [8]: 0.0935 abs/time
T/C [33]: 127%
BDW [9]: -4 g
BDW [34]: 0.1 g
BDW [23]: -4.6 g
KE [35]: -0.04

Cc1c(COC(=O)NC(C)C)c(COC(=O)NC(C)C)c(-c2ccccc2)n1C
K' [8]: 1.68 abs/time

CC(C)NC(=O)OCc1cn(C)c(-c2ccc(F)cc2)c1COC(=O)NC(C)C
KE [1]: 0.21
BDW [3]: -2.2 g
T/C [4]: 145%
T/C [5]: 188%
BDW [7]: -0.4 g
K' [8]: 0.0516 abs/time
BDW [9]: -2.7 g
KE [35]: 0.04

CC(C)NC(=O)OCc1cn(C)c(-c2ccc(Cl)c(Cl)c2)c1COC(=O)NC(C)C
T/C [2]: 117%
KE [6]: -1.15
BDW [25]: -2.7 g
K' [8]: 0.00605 abs/time
T/C [26]: 169%
BDW [27]: -3.6 g
T/C [28]: 160%
KE [29]: -0.39
BDW [9]: -0.8 g
BDW [23]: -1.6 g
T/C [24]: 133%
KE [30]: 2.43
KE [31]: 3.4
